Key:
Escherichia coli = assay: Antibacterial activity against Escherichia coli K-12 ITM103 after 24 to 48 hrs by soft agar procedure; assay type: functional
Method in brief: (§1)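 Tolaasin stock solutions in distilled water were serially diluted 1:1 and applied as drops onto soft-agar lawns of the test organism. The endpoint recorded was the last dilution that still inhibited growth in the area where the drop was applied.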

Rhodococcus fascians = assay: Antibacterial activity against Rhodococcus fascians NCPPB3067 after 24 to 48 hrs by soft agar procedure; assay type: functional, Rhodococcoides fascians; method in brief: as §1
Rhodotorula mucilaginosa = assay: Antifungal activity against Rhodotorula pilimanae ATCC 26423 after 24 to 48 hrs by soft agar procedure; assay type: functional; method in brief: as §1
[1] = tested on: Pectobacterium carotovorum; assay: Antibacterial activity against Erwinia carotovora subsp. carotovora ICMP 5702 after 24 to 48 hrs by soft agar procedure; assay type: functional, Pectobacterium carotovorum subsp. carotovorum; method in brief: as §1
Priestia megaterium = assay: Antibacterial activity against Bacillus megaterium ITM 100 after 24 to 48 hrs by soft agar procedure; assay type: functional; method in brief: as §1
Rhizoctonia solani = assay: Antifungal activity against Rhizoctonia solani 1583 after 24 to 48 hrs by soft agar procedure; assay type: functional; method in brief: as §1

SMILES: C/C=C(\NC(=O)[C@H](NC(=O)[C@H](CC(C)C)NC(=O)[C@@H](CCC(N)=O)NC(=O)[C@@H](NC(=O)[C@H](NC(=O)[C@@H](CC(C)C)NC(=O)[C@@H](CO)NC(=O)[C@H](NC(=O)[C@H](CC(C)C)NC(=O)[C@H](CO)NC(=O)[C@H]1CCCN1C(=O)/C(=C/C)NC(=O)CCCC(=O)O)C(C)C)C(C)C)C(C)C)C(C)C)C(=O)N[C@H]1C(=O)N[C@@H]([C@@H](C)CC)C(=O)N[C@@H](CCO)C(=O)N[C@H](CCN)C(=O)N[C@@H](CCCCN)C(=O)O[C@@H]1C [TOLAASIN A]
- MIC (Escherichia coli): >5.12 µg
- MIC (Rhodococcus fascians): 1.28 µg
- MIC (Rhodotorula mucilaginosa): 5.12 µg
- MIC [1]: >5.12 µg
- MIC (Priestia megaterium): 1.28 µg
- MIC (Rhizoctonia solani): 1.28 µg

SMILES: C/C=C(\NC(=O)[C@H](NC(=O)[C@H](CC(C)C)NC(=O)[C@@H](CCC(N)=O)NC(=O)[C@@H](NC(=O)[C@H](NC(=O)[C@@H](CC(C)C)NC(=O)[C@@H](CO)NC(=O)[C@H](NC(=O)[C@H](CC(C)C)NC(=O)[C@H](CO)NC(=O)[C@H]1CCCN1C(=O)/C(=C/C)NC(=O)CC(O)CCCCC)C(C)C)C(C)C)C(C)C)C(C)C)C(=O)N[C@H]1C(=O)N[C@@H](C(C)C)C(=O)N[C@@H](CCO)C(=O)N[C@H](CCN)C(=O)N[C@@H](CCCCN)C(=O)O[C@@H]1C (some centres not stated) [TOLAASIN B]
- MIC (Escherichia coli): >5.12 µg
- MIC (Rhodococcus fascians): 1.28 µg
- MIC (Rhodotorula mucilaginosa): >5.12 µg
- MIC [1]: >5.12 µg
- MIC (Priestia megaterium): 2.56 µg
- MIC (Rhizoctonia solani): 2.56 µg

SMILES: C/C=C(\NC(=O)[C@H](NC(=O)[C@H](CC(C)C)NC(=O)[C@@H](CCC(N)=O)NC(=O)[C@@H](NC(=O)[C@H](NC(=O)[C@@H](CC(C)C)NC(=O)[C@@H](CO)NC(=O)[C@H](NC(=O)[C@H](CC(C)C)NC(=O)[C@H](CO)NC(=O)[C@H]1CCCN1C(=O)/C(=C/C)NC(=O)CC(O)CCCCC)C(C)C)C(C)C)C(C)C)C(C)C)C(=O)N[C@@H](C(=O)N[C@H](C(=O)N[C@@H](CCO)C(=O)N[C@H](CCN)C(=O)N[C@@H](CCCCN)C(=O)O)[C@@H](C)CC)[C@@H](C)O (some centres not stated) [TOLAASIN C]
- MIC (Escherichia coli): >5.12 µg
- MIC (Rhodococcus fascians): >5.12 µg
- MIC (Rhodotorula mucilaginosa): >5.12 µg
- MIC [1]: >5.12 µg
- MIC (Priestia megaterium): >5.12 µg
- MIC (Rhizoctonia solani): 5.12 µg

SMILES: C/C=C(\NC(=O)[C@H](NC(=O)[C@H](CC(C)C)NC(=O)[C@@H](CCC(N)=O)NC(=O)[C@@H](NC(=O)[C@H](NC(=O)[C@@H](CC(C)C)NC(=O)[C@@H](CO)NC(=O)[C@H](NC(=O)[C@H](CC(C)C)NC(=O)[C@H](CO)NC(=O)[C@H]1CCCN1C(=O)/C(=C/C)NC(=O)CC(O)CCCCC)C(C)C)C(C)C)C(C)C)C(C)C)C(=O)N[C@H]1C(=O)N[C@@H](CC(C)C)C(=O)N[C@@H](CCO)C(=O)N[C@H](CCN)C(=O)N[C@@H](CCCCN)C(=O)O[C@@H]1C (some centres not stated) [TOLAASIN D]
- MIC (Escherichia coli): >5.12 µg
- MIC (Rhodococcus fascians): 0.16 µg
- MIC (Rhodotorula mucilaginosa): 2.56 µg
- MIC [1]: >5.12 µg
- MIC (Priestia megaterium): 0.16 µg
- MIC (Rhizoctonia solani): 0.16 µg

SMILES: C/C=C(\NC(=O)[C@H](NC(=O)[C@H](CC(C)C)NC(=O)[C@@H](CCC(N)=O)NC(=O)[C@@H](NC(=O)[C@H](NC(=O)[C@@H](CC(C)C)NC(=O)[C@@H](CO)NC(=O)[C@H](NC(=O)[C@H](CC(C)C)NC(=O)[C@H](CO)NC(=O)[C@H]1CCCN1C(=O)/C(=C/C)NC(=O)CC(O)CCCCC)C(C)C)C(C)C)C(C)C)C(C)C)C(=O)N[C@H]1C(=O)N[C@@H](CC(C)C)C(=O)NCC(=O)N[C@H](CCN)C(=O)N[C@@H](CCCCN)C(=O)O[C@@H]1C (some centres not stated) [TOLAASIN E]
- MIC (Escherichia coli): >5.12 µg
- MIC (Rhodococcus fascians): 2.56 µg
- MIC (Rhodotorula mucilaginosa): >5.12 µg
- MIC [1]: >5.12 µg
- MIC (Priestia megaterium): 2.56 µg
- MIC (Rhizoctonia solani): 5.12 µg

SMILES: C/C=C(\NC(=O)[C@H](NC(=O)[C@H](CC(C)C)NC(=O)[C@@H](CCC(N)=O)NC(=O)[C@@H](NC(=O)[C@H](NC(=O)[C@@H](CC(C)C)NC(=O)[C@@H](CO)NC(=O)[C@H](NC(=O)[C@H](CC(C)C)NC(=O)[C@H](CO)NC(=O)[C@H]1CCCN1C(=O)/C(=C/C)NC(=O)CC(O)CCCCC)C(C)C)C(C)C)C(C)C)C(C)C)C(=O)N[C@H]1C(=O)N[C@@H]([C@@H](C)CC)C(=O)NCC(=O)N[C@H](CCN)C(=O)N[C@@H](CCCCN)C(=O)O[C@@H]1C (some centres not stated) [TOLAASIN II]
- MIC (Escherichia coli): >5.12 µg
- MIC (Rhodococcus fascians): 0.64 µg
- MIC (Rhodotorula mucilaginosa): 5.12 µg
- MIC [1]: >5.12 µg
- MIC (Priestia megaterium): 0.64 µg
- MIC (Rhizoctonia solani): 0.64 µg

SMILES: C/C=C(\NC(=O)[C@H](NC(=O)[C@H](CC(C)C)NC(=O)[C@@H](CCC(N)=O)NC(=O)[C@@H](NC(=O)[C@H](NC(=O)[C@@H](CC(C)C)NC(=O)[C@@H](CO)NC(=O)[C@H](NC(=O)[C@H](CC(C)C)NC(=O)[C@H](CO)NC(=O)[C@H]1CCCN1C(=O)/C(=C/C)NC(=O)CC(O)CCCCC)C(C)C)C(C)C)C(C)C)C(C)C)C(=O)N[C@H]1C(=O)N[C@@H]([C@@H](C)CC)C(=O)N[C@@H](CCO)C(=O)N[C@H](CCN)C(=O)N[C@@H](CCCCN)C(=O)O[C@@H]1C (some centres not stated) [TOLAASIN I]
- MIC (Escherichia coli): >5.12 µg
- MIC (Rhodococcus fascians): 0.32 µg
- MIC (Rhodotorula mucilaginosa): 2.56 µg
- MIC [1]: >5.12 µg
- MIC (Priestia megaterium): 0.32 µg
- MIC (Rhizoctonia solani): 0.32 µg

From ChEMBL document CHEMBL1151201, “Tolaasins A--E, five new lipodepsipeptides produced by Pseudomonas tolaasii” (2004)
